According to ChEMBL document CHEMBL3108717, “Dysideanones A-C, unusual sesquiterpene quinones from the South China Sea sponge Dysidea avara” (J Nat Prod, 2014):
In brackets after ≈: the same amount, converted by molar mass. Activity calls are given as the source filed them. The rule behind the calls is not given here.

Experiments:
HeLa = experiment: Cytotoxicity against human HeLa cells after 48 hrs by MTT assay; format: functional, cell-based
Summary of the method: (§1)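 MTT assay. Cells grown in RPMI1640 or DMEM with 10% fetal bovine serum at 37 °C, 5% CO2. Adherent cells allowed to attach 12 h before dosing; suspended cells seeded at dosing, initial density 1 × 10^5 cells/mL. Tested at 1, 10, 50 and 100 μM for 48 h in triplicate, 5-fluorouracil as positive control. Cells solubilized with DMSO, OD read at 595 nm. IC50 taken from mean-OD versus concentration curves.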

HepG2 = experiment: Cytotoxicity against human HepG2 cells after 48 hrs by MTT assay; format: functional, cell-based; conditions: HepG2, 48 h; summary of the method: as §1
Aspergillus niger = experiment: Antifungal activity against Aspergillus niger at 1 mg/mL; format: functional, organism-based
Rhodotorula glutinis = experiment: Antifungal activity against Rhodotorula glutinis at 1 mg/mL; format: functional, organism-based
Candida albicans = experiment: Antifungal activity against Candida albicans at 1 mg/mL; format: functional, organism-based
Bacillus subtilis = experiment: Antibacterial activity against Bacillus subtilis at 1 mg/mL; format: functional, organism-based
Staphylococcus aureus [1] = experiment: Antibacterial activity against Staphylococcus aureus at 1 mg/mL; format: functional, organism-based
Staphylococcus aureus [2] = experiment: Antibacterial activity against methicillin/multi-drug-resistant Staphylococcus aureus assessed as growth inhibition; format: functional

Row | Structure (SMILES) | IC50 (HeLa) | IC50 (HepG2) | Activity (Aspergillus niger) | Activity (Rhodotorula glutinis) | Activity (Candida albicans) | Activity (Bacillus subtilis) | Activity (Staphylococcus aureus [1]) | MIC50 (Staphylococcus aureus [2])
1 | O=c1[nH]cc(F)c(=O)[nH]1 [FLUOROURACIL] | 2.3 µM | 7.6 µM |  |  |  |  |  | 
2 | C=C1CC[C@@H]2C3=C(C[C@]4(C)[C@@H](C)CC[C@@]1(C)[C@@H]24)C(=O)C(OCC)=CC3=O | 7.1 µM | 9.4 µM | inactive | inactive | inactive | inactive | inactive | 
3 | C=C1[C@H]2C[C@]3(C)C(C)=CCC[C@H]3[C@]1(C)CC1=C2C(=O)C=C(OCC)C1=O |  |  |  |  |  |  |  | 0.2 µg/mL (≈ 0.567 µM)
4 | CC1=CC[C@H]2[C@H]3[C@](C)(CC4=CC(=O)C=C[C@@]42O)[C@@H](C)CC[C@]13C |  |  | inactive | inactive | inactive | inactive | inactive | 
5 | CC1=CCC[C@H]2[C@]3(C)CC4=CC(=O)C=C[C@@]4(O)[C@]3(C)CC[C@]12C |  |  | inactive | inactive | inactive | inactive | inactive | 
